Experimental data as given in ChEMBL document CHEMBL1124180, “Asymmetric synthesis and properties of the enantiomers of the antibacterial agent 7-(3-aminopyrrolidin-1-yl)-1-(2,4-difluorophenyl)-1,4-dihydro-6- fluoro-4-oxo-1,8-naphthyridine-3-carboxylic acid hydrochloride” (J Med Chem, 1988).

Columns and labels:
Assay type in all cases: functional
Bacteroides fragilis [1] = assay: In vitro activity against Bacteroides fragilis (SFM2906A)
Outline: (§1)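 MIC determined under anaerobic conditions on Wilkins-Chalgren agar.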

Hoylesella loescheii = assay: In vitro activity against Bacteroides loescheii (ATCC 15930).; outline: as §1
Escherichia coli [2] = assay: In vitro activity against Escherichia coli (KNK437)
Outline: (§2)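 MIC for aerobic bacteria, measured on brain-heart infusion agar.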

Staphylococcus aureus [3] = assay: In vitro activity against Staphylococcus aureus(45)
Outline: (§3)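 MIC determined by agar dilution on brain-heart infusion agar under aerobic conditions.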

Veillonella parvula = assay: In vitro activity against Veillonella parvula (ATCC 10790)
Outline: (§4)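 Anaerobic MICs measured by agar dilution on Wilkins-Chalgren agar.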

Bacteroides fragilis [4] = assay: In vitro activity against Bacteroides fragilis (784); outline: as §1
Prevotella disiens = assay: In vitro activity against Bacteroides disiens (ATCC 29426); outline: as §1
Enterococcus faecium = assay: In vitro activity against Enterococcus faecium (ATCC 8043).; outline: as §3
[5] = test system: Staphylococcus epidermidis; assay: In vitro activity against Staphylococcus epidermidis (3519); outline: as §3
[6] = test system: Bacteroides thetaiotaomicron; assay: In vitro activity against Bacteroides thetaiotaomicron (SFM2975-2); outline: as §1
Pseudomonas aeruginosa [7] = assay: In vitro activity against Pseudomonas aeruginosa (K799/WT).; outline: as §3
Escherichia coli [8] = assay: In vitro activity against Escherichia coli (SS).; outline: as §2
Phocaeicola vulgatus [9] = assay: In vitro activity against Bacteroides vulgatus(792); outline: as §1
Acinetobacter sp. = assay: In vitro activity against Acinetobacter sp.(CMX 669).; outline: as §3
Escherichia coli [10] = assay: In vitro activity against Escherichia coli (H560); outline: as §2
Staphylococcus aureus [11] = assay: In vitro activity against Staphylococcus aureus(CMX 503A); outline: as §3
Thomasclavelia ramosa = assay: In vitro activity against Clostridium romosum (7)
[12] = test system: Bacteroides thetaiotaomicron; assay: In vitro activity against Bacteroides thetaiotaomicron (106); outline: as §1
Clostridioides difficile [13] = assay: In vitro activity against Clostridium difficile (ATCC 17857)
Streptococcus pyogenes [14] = assay: In vitro activity against Streptococcus pyogenes(930 CONST).; outline: as §3
Bacteroides fragilis [15] = assay: In vitro activity against Bacteroides fragilis (UC-2); outline: as §1
Fusobacterium nucleatum = assay: In vitro activity against Fusobacterium nucleatum (ATCC 25586); outline: as §1
Peptostreptococcus = assay: In vitro activity against Peptostreptococcus sp.(TB-11)
Outline: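 MIC for anaerobic bacteria, measured on Wilkins-Chalgren agar.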

Escherichia coli [16] = assay: In vitro activity against Escherichia coli (DC-2); outline: as §2
Escherichia coli [17] = assay: In vitro activity against Escherichia coli Juhl; outline: as §2
[18] = test system: Peptostreptococcus anaerobius; assay: In vitro activity against Peptostreptococcus anaerobius (ATCC 27337); outline: as §1
Clostridium perfringens [19] = assay: In vitro activity against Clostridium perfringens (SFBC 2026)
Streptococcus agalactiae = assay: In vitro activity against Streptococcus agalactiae (CMX 508).; outline: as §3
Burkholderia cepacia = assay: In vitro activity against Pseudomonas cepacia (296I); outline: as §3
Clostridium perfringens [20] = assay: In vitro activity against Clostridium perfringens (104AT13124)
Klebsiella aerogenes = assay: In vitro activity against Enterobacter aerogenes (ATCC 13048).; outline: as §3
[21] = test system: Bacteroides thetaiotaomicron; assay: In vitro activity against Bacteroides thetaiotaomicron (ATCC 29742); outline: as §1
Pseudomonas aeruginosa [22] = assay: In vitro activity against Pseudomonas aeruginosa (BMH10); outline: as §3
Micrococcus luteus [23] = assay: In vitro activity against Micrococcus luteus (ATCC 9341); outline: as §3
[24] = test system: Prevotella melaninogenica; assay: In vitro activity against Bacteroides melaninogenicus (ATCC 25845).; outline: as §1
Parvimonas micra = assay: In vitro activity against Peptostreptococcus micros (ATCC 33270).; outline: as §1
Bacteroides fragilis [25] = assay: In vitro activity against Bacteroides fragilis (SFM2929-1); outline: as §1
[26] = test system: Bacteroides thetaiotaomicron; assay: In vitro activity against thetaiotaomicron (ATCC 29741); outline: as §4
Staphylococcus aureus [27] = assay: In vitro activity against Staphylococcus aureus(CMX 553); outline: as §3
Bacteroides fragilis [28] = assay: In vitro activity against Bacteroides fragilis (105AT25285); outline: as §1
Cutibacterium acnes = assay: In vitro activity against Propionibacterium acnes (132); outline: as §1
[29] = test system: Peptoniphilus asaccharolyticus; assay: In vitro activity against Peptococcus asaccharolyticus (ATCC 14963).; outline: as §1
Micrococcus luteus [30] = assay: In vitro activity against Micrococcus luteus (ATCC 4698); outline: as §3
Staphylococcus aureus [31] = assay: In vitro activity against Staphylococcus aureus(ATCC 6538P); outline: as §3
Streptococcus pyogenes [32] = assay: In vitro activity against Streptococcus pyogenes (EES61); outline: as §3
Pseudomonas aeruginosa [33] = assay: In vitro activity against Pseudomonas aeruginosa (A5007).; outline: as §3
Streptococcus equinus = assay: In vitro activity against Streptococcus bovis (A5169).; outline: as §3
Clostridium perfringens [34] = assay: In vitro activity against Clostridium perfringens (788)
Bacteroides fragilis [35] = assay: In vitro activity against Bacteroides fragilis (SFM2975-7); outline: as §1
Providencia stuartii = assay: In vitro activity against Providencia stuartii (CMX 640); outline: as §3
Staphylococcus aureus [36] = assay: In vitro activity against Staphylococcus aureus (A5177); outline: as §3
Streptococcus pyogenes [37] = assay: In vitro activity against Streptococcus pyogenes (2548 INDUC).; outline: as §3
Fusobacterium = assay: In vitro activity against Fusobacterium sp.(GS-10); outline: as §1
Finegoldia magna = assay: In vitro activity against Peptococcus magnus (ATCC 29328); outline: as §1
Phocaeicola vulgatus [38] = assay: In vitro activity against Bacteroides vulgatus(SFBC 2375); outline: as §1
Prevotella bivia = assay: In vitro activity against t Bacteroides bivius(B 6140); outline: as §4
Staphylococcus aureus [39] = assay: In vitro activity against Staphylococcus aureus(CMX 686B); outline: as §3
Klebsiella pneumoniae = assay: In vitro activity against Klebsiella pneumoniae (ATCC 8045).; outline: as §3
Clostridioides difficile [40] = assay: In vitro activity against Clostridium difficile (ATCC 9689)
Staphylococcus aureus [41] = assay: In vitro activity against Staphylococcus aureus(45 RAR2); outline: as §3

`Cl.N[C@@H]1CCN(c2nc3c(cc2F)c(=O)c(C(=O)O)cn3-c2ccc(F)cc2F)C1` was tested, and the MIC (Bacteroides fragilis [1]) was 2 µg/mL, the MIC (Hoylesella loescheii) was 4 µg/mL and the MIC (Escherichia coli [2]) was 0.39 µg/mL. The MIC (Staphylococcus aureus [3]) was 0.1 µg/mL, the MIC (Veillonella parvula) was 0.5 µg/mL and the MIC (Bacteroides fragilis [4]) was 2 µg/mL. For the same compound, the MIC (Prevotella disiens) was 2 µg/mL, the MIC (Enterococcus faecium) was 0.39 µg/mL and the MIC [5] was 0.1 µg/mL. For the same compound, the MIC [6] was 4 µg/mL, the MIC (Pseudomonas aeruginosa [7]) was 0.39 µg/mL and the MIC (Escherichia coli [8]) was 0.01 µg/mL. It also gave an MIC (Phocaeicola vulgatus [9]) of 2 µg/mL, an MIC (Acinetobacter sp.) of 0.1 µg/mL and an MIC (Escherichia coli [10]) of 0.05 µg/mL. It also gave an MIC (Staphylococcus aureus [11]) of 0.1 µg/mL, an MIC (Thomasclavelia ramosa) of 2 µg/mL and an MIC [12] of 8 µg/mL. The MIC (Clostridioides difficile [13]) was 4 µg/mL, the MIC (Streptococcus pyogenes [14]) was 0.39 µg/mL and the MIC (Bacteroides fragilis [15]) was 2 µg/mL. It also gave an MIC (Fusobacterium nucleatum) of 2 µg/mL, an MIC (Peptostreptococcus) of 0.5 µg/mL and an MIC (Escherichia coli [16]) of 0.39 µg/mL. For the same compound, the MIC (Escherichia coli [17]) was 0.05 µg/mL, the MIC [18] was 0.5 µg/mL and the MIC (Clostridium perfringens [19]) was 0.25 µg/mL. The MIC (Streptococcus agalactiae) was 0.39 µg/mL, the MIC (Burkholderia cepacia) was 6.2 µg/mL and the MIC (Clostridium perfringens [20]) was 0.25 µg/mL. It also gave an MIC (Klebsiella aerogenes) of 0.2 µg/mL, an MIC [21] of 8 µg/mL and an MIC (Pseudomonas aeruginosa [22]) of 0.2 µg/mL. The MIC (Micrococcus luteus [23]) was 3.1 µg/mL, the MIC [24] was 1 µg/mL and the MIC (Parvimonas micra) was 0.12 µg/mL. It also gave an MIC (Bacteroides fragilis [25]) of 2 µg/mL, an MIC [26] of 8 µg/mL and an MIC (Staphylococcus aureus [27]) of 0.1 µg/mL. For the same compound, the MIC (Bacteroides fragilis [28]) was 2 µg/mL, the MIC (Cutibacterium acnes) was 1 µg/mL and the MIC [29] was 0.25 µg/mL. The MIC (Micrococcus luteus [30]) was 1.56 µg/mL, the MIC (Staphylococcus aureus [31]) was 0.05 µg/mL and the MIC (Streptococcus pyogenes [32]) was 0.39 µg/mL. The MIC (Pseudomonas aeruginosa [33]) was 0.39 µg/mL, the MIC (Streptococcus equinus) was 0.39 µg/mL and the MIC (Clostridium perfringens [34]) was 0.25 µg/mL. For the same compound, the MIC (Bacteroides fragilis [35]) was 4 µg/mL, the MIC (Providencia stuartii) was 1.56 µg/mL and the MIC (Staphylococcus aureus [36]) was 0.1 µg/mL. The MIC (Streptococcus pyogenes [37]) was 0.2 µg/mL, the MIC (Fusobacterium) was 2 µg/mL and the MIC (Finegoldia magna) was 0.5 µg/mL. The MIC (Phocaeicola vulgatus [38]) was 1 µg/mL, the MIC (Prevotella bivia) was 2 µg/mL and the MIC (Staphylococcus aureus [39]) was 0.05 µg/mL. It also gave an MIC (Klebsiella pneumoniae) of 0.05 µg/mL, an MIC (Clostridioides difficile [40]) of 4 µg/mL and an MIC (Staphylococcus aureus [41]) of 0.1 µg/mL.
